The source of these data is PubChem BioAssay AID504338 (NMMLSC, 2011).

The source made the active and inactive calls.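 Rule for the calls: active = GFP response vs DMSO above 150% with enough events counted; inconclusive = fewer than 70 events counted for a yeast strain; inactive = the rest.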

The experiment can be described thus: yeast TOR reporter LAP4-GFP retest – cell-based, third cherry pick, flow cytometry, confirmation (AID 504338).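 Note: ratio to plate DMSO wells so 100% equals DMSO level rather than 0%.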 The settings on record: S. cerevisiae LAP4-GFP strain, 3 h, at 10 µM, hits give high values. Put shortly: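 material = yeast LAP4-GFP strain | medium = synthetic complete growth medium for yeast | doses = 10 µM, one concentration | schedule = compound exposure for 3 h at 30 °C | signal = flow cytometric GFP fluorescence | read-out basis = percent of mean DMSO-control median fluorescence | control set = rapamycin 400 ng/mL as positive control, DMSO wells as reference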
(In general: In flow cytometry, cells or beads pass a laser one at a time.)
`Cc1ccc2c(c1N)C(=O)c1ccccc1C2=O`: the GFP response vs DMSO was 104% (inactive).
As for `C/C(O)=C(\C#N)C(=O)Nc1cc(Br)ccc1Br`, the figure is 106% (inactive).
Next, `CN1CCN(c2ncnc3ccc(Br)cc23)CC1`: 107% (inactive); `CN(C)C(=O)Oc1ccc(Cl)c2cccnc12`: 106% (inactive).
As for `CCN1CCN(c2ncnc3ccc(Br)cc23)CC1`, the figure is 108% (inactive).
Turning to `CN(C)C(=O)Oc1ccnc2cc(Cl)ccc12`, the GFP response vs DMSO is 107% (inactive).
